Measured values from ChEMBL document CHEMBL1143453 (Bioorg Med Chem Lett, 2005).

Tests used:
[1] = target: T1, Alpha-2A adrenergic receptor (Homo sapiens, UniProt P08913); assay: (§1) Binding affinity towards human alpha-2A adrenergic receptor expressed in Chinese Hamster ovary (CHO) cells; format: functional, cell-based
T1 sequence (P08913 whole entry): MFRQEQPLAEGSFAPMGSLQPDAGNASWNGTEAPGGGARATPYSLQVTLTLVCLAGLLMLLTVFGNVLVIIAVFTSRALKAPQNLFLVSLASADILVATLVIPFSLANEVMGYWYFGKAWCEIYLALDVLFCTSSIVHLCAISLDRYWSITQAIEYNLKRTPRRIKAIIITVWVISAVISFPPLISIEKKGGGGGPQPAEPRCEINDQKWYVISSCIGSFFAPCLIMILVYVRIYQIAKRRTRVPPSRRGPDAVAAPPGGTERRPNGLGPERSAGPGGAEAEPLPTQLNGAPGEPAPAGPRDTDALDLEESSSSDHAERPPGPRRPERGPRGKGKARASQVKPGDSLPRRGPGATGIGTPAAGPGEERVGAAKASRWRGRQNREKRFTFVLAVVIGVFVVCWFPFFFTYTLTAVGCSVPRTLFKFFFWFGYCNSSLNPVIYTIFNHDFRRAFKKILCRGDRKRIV

[2] = target: T2, Alpha-1A adrenergic receptor (Homo sapiens, UniProt P35348); assay: Binding affinity towards alpha-1A adrenergic receptor expressed in human embryonic kidney (HEK293) cells; format: cell-based
T2 sequence (P35348 whole entry): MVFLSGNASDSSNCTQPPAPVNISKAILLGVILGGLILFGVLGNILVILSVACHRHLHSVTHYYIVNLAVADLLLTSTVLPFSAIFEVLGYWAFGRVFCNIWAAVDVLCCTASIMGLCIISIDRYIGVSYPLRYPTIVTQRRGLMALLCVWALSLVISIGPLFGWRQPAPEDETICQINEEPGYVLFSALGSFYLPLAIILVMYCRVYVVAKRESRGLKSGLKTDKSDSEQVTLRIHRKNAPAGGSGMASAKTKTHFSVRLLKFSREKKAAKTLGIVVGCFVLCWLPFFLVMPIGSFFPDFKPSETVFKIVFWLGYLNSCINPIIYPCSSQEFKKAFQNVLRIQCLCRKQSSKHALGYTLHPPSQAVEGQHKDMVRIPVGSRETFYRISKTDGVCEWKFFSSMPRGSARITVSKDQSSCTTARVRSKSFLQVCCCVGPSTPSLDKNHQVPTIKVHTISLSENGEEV

[3] = target: T3, Alpha-1D adrenergic receptor (Rattus norvegicus) (UniProt P23944); assay: Potency against alpha-1D adrenergic receptor is determined by phenylephrine-induced contractions in rat; format: functional
T3 sequence (whole entry): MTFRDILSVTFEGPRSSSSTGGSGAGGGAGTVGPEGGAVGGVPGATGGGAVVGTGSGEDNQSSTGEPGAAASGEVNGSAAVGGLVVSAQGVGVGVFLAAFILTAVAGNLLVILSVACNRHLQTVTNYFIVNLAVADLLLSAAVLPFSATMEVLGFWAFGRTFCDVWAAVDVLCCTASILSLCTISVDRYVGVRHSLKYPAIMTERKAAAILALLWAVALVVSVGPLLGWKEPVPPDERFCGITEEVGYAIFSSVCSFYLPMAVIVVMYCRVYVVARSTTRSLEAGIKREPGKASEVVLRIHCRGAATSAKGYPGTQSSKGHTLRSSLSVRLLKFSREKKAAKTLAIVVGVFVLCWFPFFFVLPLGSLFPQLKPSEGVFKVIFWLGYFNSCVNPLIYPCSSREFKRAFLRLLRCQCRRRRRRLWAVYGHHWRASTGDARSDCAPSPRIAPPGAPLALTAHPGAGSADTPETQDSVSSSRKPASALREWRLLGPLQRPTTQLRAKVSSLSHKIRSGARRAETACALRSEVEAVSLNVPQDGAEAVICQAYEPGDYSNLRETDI
Outline: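 Isolated rat aorta contracted with phenylephrine, with cumulative concentration–response curves run with and without antagonist. KB = antagonist concentration/(dose ratio − 1) by Schild, where dose ratio is the phenylephrine EC50 with antagonist over EC50 without. Means with 95% confidence limits, N = 4–6 experiments.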

[4] = target: T1, Alpha-2A adrenergic receptor; assay: as §1; format: cell-based
[5] = target: T4, Alpha-1D adrenergic receptor (Homo sapiens, UniProt P25100); assay: Binding affinity towards human alpha-1D adrenergic receptor expressed in human embryonic kidney (HEK293) cells
T4 sequence (P25100 whole entry): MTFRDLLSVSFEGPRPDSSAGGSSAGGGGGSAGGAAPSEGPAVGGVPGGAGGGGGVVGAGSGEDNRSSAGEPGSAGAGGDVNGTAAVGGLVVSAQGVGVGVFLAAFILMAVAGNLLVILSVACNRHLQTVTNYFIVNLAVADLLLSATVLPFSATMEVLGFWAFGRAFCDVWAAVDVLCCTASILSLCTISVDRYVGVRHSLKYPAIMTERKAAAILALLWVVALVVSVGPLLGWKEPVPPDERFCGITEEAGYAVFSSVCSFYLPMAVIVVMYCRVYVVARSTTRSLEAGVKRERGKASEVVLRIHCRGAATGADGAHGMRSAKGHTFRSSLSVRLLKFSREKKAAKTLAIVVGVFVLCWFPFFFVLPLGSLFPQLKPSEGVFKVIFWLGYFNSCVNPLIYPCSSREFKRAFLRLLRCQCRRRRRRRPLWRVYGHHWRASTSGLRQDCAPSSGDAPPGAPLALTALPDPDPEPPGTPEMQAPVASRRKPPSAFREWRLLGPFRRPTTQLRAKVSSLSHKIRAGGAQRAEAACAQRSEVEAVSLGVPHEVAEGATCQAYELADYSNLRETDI

[6] = target: T5, Alpha-2C adrenergic receptor (Homo sapiens, UniProt P18825); assay: Binding affinity towards human alpha-2C adrenergic receptor expressed in Chinese Hamster ovary (CHO) cells; format: cell-based
T5 sequence (P18825 whole entry): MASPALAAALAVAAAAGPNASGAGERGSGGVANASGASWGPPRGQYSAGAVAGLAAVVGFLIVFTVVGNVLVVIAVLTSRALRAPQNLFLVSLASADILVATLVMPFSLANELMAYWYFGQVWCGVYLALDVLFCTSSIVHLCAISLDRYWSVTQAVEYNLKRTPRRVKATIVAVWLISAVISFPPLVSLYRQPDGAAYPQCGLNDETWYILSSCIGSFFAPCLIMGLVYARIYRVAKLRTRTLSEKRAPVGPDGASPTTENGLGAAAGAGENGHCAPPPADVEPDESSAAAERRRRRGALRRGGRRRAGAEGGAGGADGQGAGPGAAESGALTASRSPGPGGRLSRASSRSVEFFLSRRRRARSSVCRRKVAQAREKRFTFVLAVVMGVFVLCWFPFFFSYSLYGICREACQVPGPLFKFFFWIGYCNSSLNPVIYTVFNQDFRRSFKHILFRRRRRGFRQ

[7] = target: T6, Alpha-1B adrenergic receptor (Homo sapiens, UniProt P35368); assay: Binding affinity towards human alpha-1B adrenergic receptor expressed in human embryonic kidney (HEK293) cells
T6 sequence (P35368 whole entry): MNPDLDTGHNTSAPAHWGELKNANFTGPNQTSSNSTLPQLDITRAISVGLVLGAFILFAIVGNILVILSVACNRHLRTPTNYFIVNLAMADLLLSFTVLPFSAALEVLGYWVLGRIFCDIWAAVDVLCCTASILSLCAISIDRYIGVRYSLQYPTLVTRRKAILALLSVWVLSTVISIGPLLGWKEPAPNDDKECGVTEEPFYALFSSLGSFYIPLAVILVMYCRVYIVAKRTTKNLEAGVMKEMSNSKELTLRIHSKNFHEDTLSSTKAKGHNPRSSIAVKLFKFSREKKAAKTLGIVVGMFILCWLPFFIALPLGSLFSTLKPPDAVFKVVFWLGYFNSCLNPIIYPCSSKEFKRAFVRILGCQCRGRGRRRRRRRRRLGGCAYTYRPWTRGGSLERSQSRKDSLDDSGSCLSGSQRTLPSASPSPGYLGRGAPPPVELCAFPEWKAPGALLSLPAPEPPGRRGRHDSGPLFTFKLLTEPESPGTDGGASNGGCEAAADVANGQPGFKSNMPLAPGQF

[8] = target: T7, Alpha-2B adrenergic receptor (Homo sapiens, UniProt P18089); assay: Binding affinity towards human alpha-2B adrenergic receptor expressed in Chinese Hamster ovary (CHO) cells; format: cell-based
T7 sequence (P18089 whole entry): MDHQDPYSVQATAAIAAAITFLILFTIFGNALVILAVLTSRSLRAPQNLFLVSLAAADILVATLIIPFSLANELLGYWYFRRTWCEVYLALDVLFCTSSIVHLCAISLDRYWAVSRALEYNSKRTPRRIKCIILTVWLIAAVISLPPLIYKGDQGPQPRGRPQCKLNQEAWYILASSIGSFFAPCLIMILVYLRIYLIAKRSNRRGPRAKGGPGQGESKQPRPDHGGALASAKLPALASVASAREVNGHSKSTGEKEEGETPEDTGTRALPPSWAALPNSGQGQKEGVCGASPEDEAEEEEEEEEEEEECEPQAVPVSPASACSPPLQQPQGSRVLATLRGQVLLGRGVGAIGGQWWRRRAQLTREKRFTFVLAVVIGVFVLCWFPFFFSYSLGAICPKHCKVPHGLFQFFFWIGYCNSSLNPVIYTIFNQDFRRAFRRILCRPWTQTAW

Row | SMILES | Ki [1] | Ki [2] | Kb [3] | Ki [4] | Ki [5] | Ki [6] | Ki [7] | Ki [8]
1 | COc1cccc(N(NC2=NCCO2)c2ccc(C)cc2)c1 | 24600 nM | 5740 nM | > 30000 nM |  |  |  |  | 
2 | Cc1ccc(N(NC2=NCCN2)c2cccc(O)c2)cc1 |  | 26.8 nM | 2.9 nM | 23.8 nM | 49.7 nM | 12.8 nM | 843 nM | 18 nM
3 | Cc1ccc(N(NC2=NCCO2)c2cccc(O)c2)cc1 |  | 5620 nM | 13000 nM | 18600 nM |  |  |  | 
4 | COc1cccc(N(NC2=NCCN2)c2ccc(C)cc2)c1 |  | 19.9 nM | 7.4 nM | 6.3 nM | 17.5 nM | 3.8 nM | 103 nM | 7.3 nM
